# Source: ChEMBL document CHEMBL1149169 (J Med Chem, 2004)
# Target: T1, Adenosine receptor A1 (Homo sapiens, UniProt P30542)
# T1 sequence (P30542 whole entry): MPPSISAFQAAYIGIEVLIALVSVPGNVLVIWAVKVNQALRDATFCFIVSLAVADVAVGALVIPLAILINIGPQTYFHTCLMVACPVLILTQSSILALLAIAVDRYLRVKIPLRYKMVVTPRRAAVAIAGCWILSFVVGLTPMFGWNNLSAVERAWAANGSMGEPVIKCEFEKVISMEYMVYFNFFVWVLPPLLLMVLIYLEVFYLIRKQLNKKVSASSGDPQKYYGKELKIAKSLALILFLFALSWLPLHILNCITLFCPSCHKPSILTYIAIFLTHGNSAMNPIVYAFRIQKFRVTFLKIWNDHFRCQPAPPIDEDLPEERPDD
# Assay: Binding affinity against adenosine A1 receptor in human cortical membranes using [3H]CHA as radioligand
# Assay type: cell membranes
row,Ki [nM],SMILES
1,> 10000,Cc1ccc2c(O)ccnc2n1
2,2600,CCOc1ccc2c(O)cc(-c3ccccc3)nc2n1
3,> 10000,Cc1ccc2c(N=[N+]=[N-])cc(-c3ccccc3)nc2n1
4,980,CN(C)c1ccc2c(O)cc(-c3ccccc3)nc2n1
5,> 10000,CCOc1cc(-c2ccccc2)nc2c1ccc(=O)n2CC
6,3400,Nc1ccc2c(O)cc(-c3ccccc3)nc2n1
7,> 10000,Oc1cc(-c2ccccc2)nc2nc(N3CCNCC3)ccc12
8,2200,Oc1cc(-c2ccccc2)nc2nc(NC3CCCCC3)ccc12
9,300,Oc1cc(-c2ccccc2)nc2nc(Cl)ccc12
10,> 10000,Oc1cc(-c2ccccc2)nc2nc(N3CCOCC3)ccc12
11,> 10000,Cc1ccc2ccc(-c3ccccc3)nc2n1
12,> 10000,Oc1cc(-c2ccccc2)nc2nc(Oc3ccccc3)ccc12
13,> 10000,Cc1ccc2c(N(C)C)cc(-c3ccccc3)nc2n1
14,1000,CCOc1cc(-c2ccccc2)nc2nc(Br)ccc12
15,2200,Cc1ccc2c(O)cc(-c3cccc([N+](=O)[O-])c3)nc2n1
16,> 10000,O=c1ccc2c(O)cc(-c3ccccc3)nc2[nH]1
17,> 10000,Cc1cc(O)c2ccc(N)nc2n1
18,> 10000,Cn1c(=O)ccc2c(O)cc(-c3ccccc3)nc21
19,560,Cc1ccc2c(NC3CCCCC3)cc(-c3ccccc3)nc2n1
20,> 10000,COc1cc(-c2ccccc2)nc2c1ccc(=O)n2C
21,7500,Oc1cc(-c2ccccc2)nc2nc(N3CCCCC3)ccc12
22,430,Cc1ccc2c(O)cc(-c3ccccc3)nc2n1
23,4000,Cc1ccc2c(O)cc(-c3cccc(N)c3)nc2n1
24,8800,Cc1ccc2c(Oc3ccccc3)cc(-c3ccccc3)nc2n1

row,Ki [nM],SMILES
1,1500,CCCc1cc(O)c2ccc(C)nc2n1
2,930,CCOc1ccc2c(=O)cc(-c3ccccc3)n(CC)c2n1
3,> 10000,CSc1cc(-c2ccccc2)nc2nc(C)ccc12
4,> 10000,Cc1cc(O)c2ccc(=O)[nH]c2n1
5,> 10000,Cc1ccc2c(N3CCNCC3)cc(-c3ccccc3)nc2n1
6,> 10000,CCOc1ccc2c(OCC)cc(-c3ccccc3)nc2n1
7,2000,Cc1ccc2c(N)cc(-c3ccccc3)nc2n1
8,> 10000,Cc1ccc2c(Cl)cc(-c3ccccc3)nc2n1
9,> 10000,CCn1c(-c2ccccc2)cc(=O)c2ccc(C)nc21
10,910,Cc1ccc2c(O)cc(-c3ccc(N)cc3)nc2n1
11,360,Oc1cc(-c2ccccc2)nc2nc(Br)ccc12
12,> 10000,COc1cc(-c2ccccc2)nc2nc(C)ccc12
13,> 10000,Cc1ccc2c(NN)cc(-c3ccccc3)nc2n1
14,490,Cc1ccc2c(O)cc(-c3ccccc3F)nc2n1
15,> 10000,Cc1ccc2c(N)ccnc2n1
16,4100,CCCc1cc(O)c2ccc(N)nc2n1
17,3900,Cc1ccc2c(O)cc(-c3ccc(F)cc3)nc2n1
18,2000,COc1ccc2c(O)cc(-c3ccccc3)nc2n1
19,1400,Oc1cc(-c2ccccc2)nc2nc(F)ccc12
20,1300,Oc1cc(-c2ccccc2)nc2ncccc12
21,2000,CC(=O)Nc1ccc(-c2cc(O)c3ccc(C)nc3n2)cc1
22,3100,Cc1ccc2c(O)cc(-c3ccc([N+](=O)[O-])cc3)nc2n1
23,2000,Cc1ccc2c(S)cc(-c3ccccc3)nc2n1
24,> 10000,CCOC(=O)CCN1CCN(c2ccc3c(O)cc(-c4ccccc4)nc3n2)CC1

# Target: T2, Adenosine receptor A1 (Bos taurus, UniProt P28190)
# T2 sequence (P28190 whole entry): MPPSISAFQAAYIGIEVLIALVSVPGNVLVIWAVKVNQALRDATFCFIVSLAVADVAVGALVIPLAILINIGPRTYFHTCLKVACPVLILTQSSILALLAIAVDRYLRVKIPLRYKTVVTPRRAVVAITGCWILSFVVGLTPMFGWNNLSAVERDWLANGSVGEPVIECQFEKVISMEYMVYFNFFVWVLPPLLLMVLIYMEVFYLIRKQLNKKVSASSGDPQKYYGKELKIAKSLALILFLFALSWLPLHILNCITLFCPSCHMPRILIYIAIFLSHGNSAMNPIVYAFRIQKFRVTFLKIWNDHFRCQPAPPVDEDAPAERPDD
# Assay: Binding affinity against adenosine A1 receptor in bovine cortical membranes using [3H]CHA as radioligand
# Assay type: cell membranes
# Method in brief: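 Bovine cortical membranes; [3H]-CHA at 39 Ci/mmol. Compounds dissolved in DMSO, with solvent blanks run. At least six concentrations spanning 3 orders of magnitude.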
row,Ki [nM],SMILES
1,7000,Cc1ccc2c(O)ccnc2n1
2,0.56,CN(C)c1ccc2c(O)cc(-c3ccccc3)nc2n1
3,4700,CCOc1cc(-c2ccccc2)nc2c1ccc(=O)n2CC
4,> 10000,Oc1cc(-c2ccccc2)nc2nc(N3CCNCC3)ccc12
5,70,Oc1cc(-c2ccccc2)nc2nc(NC3CCCCC3)ccc12
6,160,Oc1cc(-c2ccccc2)nc2nc(N3CCOCC3)ccc12
7,50,CCOc1cc(-c2ccccc2)nc2nc(Br)ccc12
8,15,Cc1ccc2c(O)cc(-c3cccc([N+](=O)[O-])c3)nc2n1
9,0.25,"CCCn1c(=O)c2[nH]c(C3CCCC3)nc2n(CCC)c1=O [1,3-DIPROPYL-8-CYCLOPENTYLXANTHINE [DPCPX]]"
10,> 10000,Cc1cc(O)c2ccc(N)nc2n1
11,7.2,Oc1cc(-c2ccccc2)nc2nc(N3CCCCC3)ccc12
12,48,CCCc1cc(O)c2ccc(C)nc2n1
13,48,CCOc1ccc2c(=O)cc(-c3ccccc3)n(CC)c2n1
14,380,CSc1cc(-c2ccccc2)nc2nc(C)ccc12
15,> 10000,Cc1cc(O)c2ccc(=O)[nH]c2n1
16,357,Nc1nc2c(cnn2CCc2ccccc2)c2nc(-c3ccco3)nn12 [SCH-58261]
17,290,CCOc1ccc2c(OCC)cc(-c3ccccc3)nc2n1
18,6.8,Cc1ccc2c(O)cc(-c3ccc(N)cc3)nc2n1
19,> 10000,Cc1ccc2c(N)ccnc2n1
20,210,CCCc1cc(O)c2ccc(N)nc2n1
21,1,CC(=O)Nc1ccc(-c2cc(O)c3ccc(C)nc3n2)cc1
22,> 10000,CCOC(=O)CCN1CCN(c2ccc3c(O)cc(-c4ccccc4)nc3n2)CC1

# Target: Adenosine receptor A2a (Bos taurus)
# Assay: Binding affinity against adenosine A2 receptor in bovine striatal membranes using [3H]-CGS-21,680 as radioligand
row,Ki [nM],SMILES
1,> 10000,Cc1ccc2c(O)ccnc2n1
2,> 10000,Oc1cc(-c2ccccc2)nc2nc(N3CCNCC3)ccc12
3,> 10000,Oc1cc(-c2ccccc2)nc2nc(N3CCOCC3)ccc12
4,> 10000,Oc1cc(-c2ccccc2)nc2nc(N3CCCCC3)ccc12
5,> 10000,CCOc1ccc2c(=O)cc(-c3ccccc3)n(CC)c2n1
6,> 10000,CSc1cc(-c2ccccc2)nc2nc(C)ccc12
7,> 10000,Cc1cc(O)c2ccc(=O)[nH]c2n1
8,> 10000,CCOc1ccc2c(OCC)cc(-c3ccccc3)nc2n1
9,500,Cc1ccc2c(O)cc(-c3ccc(N)cc3)nc2n1
10,> 10000,Cc1ccc2c(N)ccnc2n1

# Target: T2, Adenosine receptor A1
# Assay: Displacement of [3H]DPCPX from adenosine A1 receptor in bovine brain cortical membranes
# Assay type: cell membranes
# Method in brief: (§1)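 Cortical membranes (0.05–0.1 mg protein) incubated in triplicate at 25 °C for 120 min with about 0.5 nM [3H]-DPCPX (89 Ci/mmol). Buffer: 50 mM Tris/HCl pH 7.7, 1 mM EDTA, 2 mM MgCl2. Nonspecific binding with 10 μM (R)-PIA; GF/C filtration.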
row,Ki [nM],SMILES
1,6.02,CN(C)c1ccc2c(O)cc(-c3ccccc3)nc2n1
2,1.62,Oc1cc(-c2ccccc2)nc2nc(Cl)ccc12
3,> 10000,Cc1cc(O)c2ccc(N)nc2n1
4,39,Cc1ccc2c(NC3CCCCC3)cc(-c3ccccc3)nc2n1
5,61.5,CCCc1cc(O)c2ccc(C)nc2n1
6,1.6,Oc1cc(-c2ccccc2)nc2nc(Br)ccc12
7,1.67,CC(=O)Nc1ccc(-c2cc(O)c3ccc(C)nc3n2)cc1

# Target: Adenosine receptor A2a (Homo sapiens, UniProt P29274)
# Assay: Binding affinity against adenosine A2 receptor in human striatal membranes using [3H]CGS-21680 as radioligand
# Assay type: cell membranes, Striatum, Membrane
# Sequence of Adenosine receptor A2a (P29274 whole entry): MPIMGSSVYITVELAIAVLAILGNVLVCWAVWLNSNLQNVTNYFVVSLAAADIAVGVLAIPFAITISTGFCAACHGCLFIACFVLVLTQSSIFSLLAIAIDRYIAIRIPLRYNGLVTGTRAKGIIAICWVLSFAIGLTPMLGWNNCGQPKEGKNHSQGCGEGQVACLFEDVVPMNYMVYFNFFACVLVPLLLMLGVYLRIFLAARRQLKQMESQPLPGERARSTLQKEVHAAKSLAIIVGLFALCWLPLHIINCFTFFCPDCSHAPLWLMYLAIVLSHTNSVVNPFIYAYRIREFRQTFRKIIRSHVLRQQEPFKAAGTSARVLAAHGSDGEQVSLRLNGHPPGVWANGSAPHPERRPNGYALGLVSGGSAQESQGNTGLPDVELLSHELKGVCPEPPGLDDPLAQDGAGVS
row,Ki [nM],SMILES
1,1800,Cc1ccc2c(O)ccnc2n1
2,1500,CCOc1ccc2c(O)cc(-c3ccccc3)nc2n1
3,> 10000,Oc1cc(-c2ccccc2)nc2nc(N3CCNCC3)ccc12
4,> 10000,Oc1cc(-c2ccccc2)nc2nc(N3CCOCC3)ccc12
5,7500,Cc1cc(O)c2ccc(N)nc2n1
6,> 10000,Oc1cc(-c2ccccc2)nc2nc(N3CCCCC3)ccc12
7,550,Cc1ccc2c(O)cc(-c3ccccc3)nc2n1
8,1400,CCOc1ccc2c(=O)cc(-c3ccccc3)n(CC)c2n1
9,210,CSc1cc(-c2ccccc2)nc2nc(C)ccc12
10,> 10000,Cc1cc(O)c2ccc(=O)[nH]c2n1
11,> 10000,CCOc1ccc2c(OCC)cc(-c3ccccc3)nc2n1
12,110,Cc1ccc2c(O)cc(-c3ccc(N)cc3)nc2n1
13,40,Cc1ccc2c(O)cc(-c3ccccc3F)nc2n1
14,> 10000,Cc1ccc2c(N)ccnc2n1
15,2700,Oc1cc(-c2ccccc2)nc2nc(F)ccc12

# System: not listed separately
# Assay: Ratio of binding affinity against bovine adenosine A1 to that of A2 receptor
row,Ratio,SMILES
1,> 1.4,Cc1ccc2c(O)ccnc2n1
2,> 1920,CCOc1ccc2c(O)cc(-c3ccccc3)nc2n1
3,> 63,Oc1cc(-c2ccccc2)nc2nc(N3CCOCC3)ccc12
4,> 1390,Oc1cc(-c2ccccc2)nc2nc(N3CCCCC3)ccc12
5,87,Cc1ccc2c(O)cc(-c3ccccc3)nc2n1
6,208,CCOc1ccc2c(=O)cc(-c3ccccc3)n(CC)c2n1
7,> 26,CSc1cc(-c2ccccc2)nc2nc(C)ccc12
8,> 34,CCOc1ccc2c(OCC)cc(-c3ccccc3)nc2n1
9,> 10,Cc1ccc2c(Cl)cc(-c3ccccc3)nc2n1
10,73,Cc1ccc2c(O)cc(-c3ccc(N)cc3)nc2n1
11,43,Cc1ccc2c(O)cc(-c3ccccc3F)nc2n1
12,41,Oc1cc(-c2ccccc2)nc2nc(F)ccc12

# Target: T1, Adenosine receptor A1
# Assay: Displacement of [3H]DPCPX from adenosine A1 receptor in human brain cortical membranes
# Assay type: cell membranes
# Method in brief: as §1
row,Ki [nM],SMILES
1,1370,CN(C)c1ccc2c(O)cc(-c3ccccc3)nc2n1
2,670,Oc1cc(-c2ccccc2)nc2nc(Cl)ccc12
3,> 10000,O=c1ccc2c(O)cc(-c3ccccc3)nc2[nH]1
4,> 10000,Cc1cc(O)c2ccc(N)nc2n1
5,448,Cc1ccc2c(NC3CCCCC3)cc(-c3ccccc3)nc2n1
6,1450,CCCc1cc(O)c2ccc(C)nc2n1
7,336,Oc1cc(-c2ccccc2)nc2nc(Br)ccc12
8,1460,CC(=O)Nc1ccc(-c2cc(O)c3ccc(C)nc3n2)cc1
